# Data taken from ChEMBL document CHEMBL1157034, “Synthesis of 1-benzyl-3-(5-hydroxymethyl-2-furyl)selenolo[3,2-c]pyrazole derivatives as new anticancer agents” (Eur J Med Chem, 2010).
# Key:
# NCI-H226 = assay: Antitumor activity against human NCI-H226 cells after 48 hrs by MTT assay; type: functional, cell-based; details: NCI-H226, 48 h
# Summary of the method: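 Cells grown at 37 °C in humidified 5% CO2, seeded at 1×10^4 cells/well, and allowed to attach for 24 h. They were then exposed to a range of concentrations for 48 h, washed with PBS, and given 1 mg/ml MTT for 2 h. Formazan was dissolved in DMSO and read at 570 nm.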
# ACHN = assay: Antitumor activity against human ACHN cells after 48 hrs by MTT assay; type: functional, cell-based
structure (smiles),measurement,setting,value
OCc1ccc(-c2nn(Cc3ccccc3)c3ccccc23)o1,IC50,NCI-H226,25 µM
same,IC50,ACHN,0.3 µM
